Test results: ChEMBL document CHEMBL3865794, “Novel securinine derivatives as topoisomerase I based antitumor agents” (Eur J Med Chem, 2016)
The source made the active and inactive calls. The calls are words filed in the database; no cut-off is given here.

Tests used:
Bos taurus [1] = species on record: Bos taurus; test: Inhibition of calf thymus DNA topoisomerase 1 assessed as DNA-insertion by measuring reduction in conversion of negatively supercoiled pBR322 plasmid DNA to relaxed DNA at 25 uM preincubated followed by substrate addition measured after 30 mins by ethidium bromide staining based agarose gel electrophoresis
Procedure, shortened: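 Calf thymus Topo I (20 units) and negatively supercoiled pBR322 DNA with test compound or ethidium bromide in Topo I buffer (50 mM Tris-HCl pH 7.5, 10 mM MgCl2, 50 mM KCl, 0.1 mM EDTA, 0.5 mM DTT, BSA), 30 min at 37 °C. 1% agarose gel in 1× TAE, 40 min. Ethidium bromide stain 30 min, UV imaging.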

[2] = Growth inhibition of human A549 cells after 72 hrs by MTT assay; type: functional, cell-based; conditions: Homo sapiens, A549, 72 h
Procedure, shortened: (§1)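 Cells seeded at 5 × 10³ per well and incubated overnight in medium with 10% FBS. Medium then replaced with fresh medium containing compound at […] for 72 h. MTT (5 mg/mL stock, 20 µL per well) added for 4 h at 37 °C, formazan dissolved in DMSO, absorbance read at 570 nm. Each dose run in parallel triplicate. IC50 taken from mean absorbance versus concentration curves.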

[3] = Growth inhibition of human HeLa cells after 72 hrs by MTT assay; type: functional, cell-based; conditions: Homo sapiens, HeLa, 72 h; procedure, shortened: as §1
[4] = Growth inhibition of human HepG2 cells after 72 hrs by MTT assay; type: functional, cell-based; conditions: Homo sapiens, HepG2, 72 h; procedure, shortened: as §1
[5] = Growth inhibition of human SH-SY5Y cells after 72 hrs by MTT assay; type: functional, cell-based; conditions: Homo sapiens, SH-SY5Y, 72 h; procedure, shortened: as §1
[6] = Growth inhibition of human L02 cells after 72 hrs by MTT assay; type: cell-based; conditions: L02, 72 h; procedure, shortened: as §1
A549 = test: Selectivity index, ratio of IC50 for human L02 cells to IC50 for human A549 cells; type: functional
[7] = molecular target: T1, DNA topoisomerase 1 (Homo sapiens) (UniProt P11387); test: Inhibition of DNA topoisomerase 1 (unknown origin) assessed as reduction in relaxation of supercoiled pBR322 plasmid DNA at 100 uM incubated for 30 mins by agarose gel electrophoresis relative to control
T1 sequence (whole entry): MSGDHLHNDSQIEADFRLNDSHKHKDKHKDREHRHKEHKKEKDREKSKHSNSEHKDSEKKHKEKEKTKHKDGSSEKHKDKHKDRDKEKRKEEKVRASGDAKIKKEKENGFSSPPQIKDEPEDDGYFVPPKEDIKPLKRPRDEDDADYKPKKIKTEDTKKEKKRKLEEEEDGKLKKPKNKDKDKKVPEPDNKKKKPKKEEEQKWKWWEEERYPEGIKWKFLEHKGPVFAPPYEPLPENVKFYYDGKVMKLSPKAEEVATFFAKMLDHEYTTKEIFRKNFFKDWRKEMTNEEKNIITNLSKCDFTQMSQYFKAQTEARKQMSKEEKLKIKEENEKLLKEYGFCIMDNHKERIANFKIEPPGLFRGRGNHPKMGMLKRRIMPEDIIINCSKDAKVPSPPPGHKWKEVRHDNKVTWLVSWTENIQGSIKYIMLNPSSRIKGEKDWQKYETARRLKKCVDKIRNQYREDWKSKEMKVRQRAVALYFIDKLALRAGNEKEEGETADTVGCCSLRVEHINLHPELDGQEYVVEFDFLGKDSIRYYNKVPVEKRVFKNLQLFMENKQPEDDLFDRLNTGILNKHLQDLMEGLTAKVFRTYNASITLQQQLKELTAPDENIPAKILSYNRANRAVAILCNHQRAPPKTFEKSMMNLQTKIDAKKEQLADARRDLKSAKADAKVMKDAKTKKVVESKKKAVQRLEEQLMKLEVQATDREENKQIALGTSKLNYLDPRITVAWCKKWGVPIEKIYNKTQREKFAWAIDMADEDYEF
Procedure, shortened: (§2)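 Supercoiled pBR322 DNA incubated with Topo I in the presence or absence of compound for 30 min at 37 °C. Reaction stopped with dye solution of bromophenol blue, xylene cyanol and glycerol. Products run on 1% agarose in 1× TAE for 40 min, then EB-stained and UV-imaged. Inhibition rate derived from gel gray-scale analysis relative to control. Camptothecin served as positive control.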

[8] = Antiproliferative activity against human SW480 cells after 48 hrs by MTT assay; type: functional, cell-based; conditions: SW480, 48 h
Bos taurus [9] = species on record: Bos taurus; test: Inhibition of calf thymus DNA topoisomerase 1-mediated DNA cleavage assessed as drug-enzyme-DNA covalent ternary complex formation by measuring increase in linear band using negatively supercoiled pBR322 plasmid DNA as substrate at 25 to 50 uM after 30 mins by agarose gel electrophoresis
Procedure, shortened: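 Calf thymus Topo I (30 units) and negatively supercoiled pBR322 in Topo I buffer (pH 7.5), 30 min at 37 °C. Test compounds at 25–200, camptothecin at […]. Trapped with 1% SDS, then proteinase K 0.8 mg/mL, 10 min at 50 °C. 1% agarose/TAE run 30 min at 60 V, ethidium bromide stain, second 30-min electrophoresis. Scored as supercoiled-to-nicked/linear conversion under UV.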

[10] = molecular target: T1, DNA topoisomerase 1 (Homo sapiens); test: Inhibition of DNA topoisomerase 1 (unknown origin) assessed as reduction in relaxation of supercoiled pBR322 plasmid DNA incubated for 30 mins by agarose gel electrophoresis; procedure, shortened: as §2
[11] = molecular target: T1, DNA topoisomerase 1 (Homo sapiens); test: Inhibition of DNA topoisomerase 1 (unknown origin) assessed as reduction in topoisomerase 1-DNA complex formation preincubated for 20 mins followed by supercoiled pBR322 plasmid DNA addition measured after 3 mins by electrophoretic mobility shift assay

SMILES | inhibition (Bos taurus [1]) | IC50 [2] [µM] | IC50 [3] [µM] | IC50 [4] [µM] | IC50 [5] [µM] | IC50 [6] [µM] | Ratio IC50 (A549) | inhibition [7] [%] | IC50 [8] [µM] | inhibition (Bos taurus [9]) | inhibition [10] | inhibition [11]
CC[n+]1c(-c2ccccc2)c2cc(N)ccc2c2ccc(N)cc21 | Active | – | – | – | – | – | – | – | – | – | – | –
O=C1O[C@@]23C[C@@H](C=CC2=C1C(O)c1ccc(C(F)(F)F)cc1)N1CCCC[C@@H]13 (stereo in doubt; 4a-6) | – | 2.91 | 8.99 | 2.42 | 8.57 | 18.2 | 6.26 - 7.56 | – | – | – | – | –
O=C1C=C2C=C[C@@H]3C[C@@]2(O1)[C@H]1CCCCN31 [SECURININE] | – | 23.6 | 50.2 | 36.9 | 78.9 | – | – | 23.9 | 25.9 | – | – | –
CC[C@@]1(O)C(=O)OCc2c1cc1n(c2=O)Cc2cc3ccccc3nc2-1 [CAMPTOTHECIN] | – | 0.12 | 59.1 | 29.8 | > 100 | – | – | – | – | Active | – | –
O=C1O[C@@]23C[C@@H](C=CC2=C1C(O)c1ccc([N+](=O)[O-])cc1)N1CCCC[C@@H]13 (stereo partly specified) | – | 2.21 | 8.26 | 4.13 | 8.5 | 16.7 | 6.26 - 7.56 | 56.7 | – | – | Dose-dependent effect | –
O=C1O[C@@]23C[C@@H](C=CC2=C1[C@H](O)c1ccc([N+](=O)[O-])cc1)N1CCCC[C@@H]13 | – | 2.23 | 8 | 4.19 | 8.48 | – | – | – | – | – | – | Dose-dependent effect
